Results from PubChem BioAssay AID588392 (Broad Institute, 2011).
Values joined by “and” are separate entries in the source; they are usually repeats but may differ in a detail not shown here. Identical values can stand only once.

Molecular target: Scavenger receptor class B member 1 (Mus musculus) (UniProt Q61009)
Test: SR-BI-mediated DiI-HDL uptake inhibitors, dose response, ldlA[mSR-BI] CHO cells, powder samples, set 2 (AID 588392)
Conditions: DiI-HDL uptake fluorescence, 3 h
In short: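 Assay system: ldlA[mSR-BI] CHO cells, LDL receptor-deficient, overexpressing murine SR-BI. Probe or stimulus: DiI-labeled HDL, 10 µg/mL final. Doses: compounds delivered by pin transfer. Timing: cell plating overnight before assay, 3 h DiI-HDL uptake at 37 °C. Signal: cellular DiI fluorescence, excitation 550 nm, emission 595 nm, bottom read.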

Chain of Scavenger receptor class B member 1 (Mus musculus) (Q61009 whole entry, looked up): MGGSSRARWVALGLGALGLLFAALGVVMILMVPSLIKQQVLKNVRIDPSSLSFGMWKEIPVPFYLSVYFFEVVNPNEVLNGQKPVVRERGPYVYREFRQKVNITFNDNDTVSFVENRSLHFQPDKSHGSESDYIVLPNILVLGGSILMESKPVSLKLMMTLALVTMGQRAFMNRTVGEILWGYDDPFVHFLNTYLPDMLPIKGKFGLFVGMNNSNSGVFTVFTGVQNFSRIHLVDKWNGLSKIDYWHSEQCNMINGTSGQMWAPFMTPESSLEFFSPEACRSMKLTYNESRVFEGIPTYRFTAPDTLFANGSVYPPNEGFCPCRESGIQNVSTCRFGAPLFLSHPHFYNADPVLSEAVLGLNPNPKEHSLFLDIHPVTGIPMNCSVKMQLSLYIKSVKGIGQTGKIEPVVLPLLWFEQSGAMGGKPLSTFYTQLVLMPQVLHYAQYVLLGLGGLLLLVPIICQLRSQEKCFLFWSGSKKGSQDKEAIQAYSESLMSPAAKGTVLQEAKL

With COc1ccc(-c2nnn(CC(=O)N(C3CCCCC3)C(C)C(=O)NC3CCCC3)n2)cc1OC (centres undefined) as the molecule, how does the AC50 read?
Its AC50 is 72.5 nM.

For O=C(Nc1nc(-c2ccc3c(c2)CCN3)cs1)c1ccco1, which AC50 is on record?
Its AC50 is 44.7 nM.

With C[C@@H]1CN([C@H](C)CO)C(=O)c2cc(NC(=O)Cc3cn(C)c4ccccc34)ccc2O[C@H]1CN(C)S(=O)(=O)c1ccc(Cl)cc1 as the molecule, how does the AC50 read?
The AC50 was 81 nM and 268 nM.

CCCCCCC1CCC/C1=N\NC(N)=S (centres undefined) was tested. Which AC50 did it give?
Its AC50 is 7.1 nM.

Which AC50 does the source give for O=C(Nc1nc(-c2ccc3c(c2)CCN3C(=O)C2CC2)cs1)c1ccco1 here?
Its AC50 is 186 nM.

How did the AC50 turn out when CCC(=O)N1CCc2cc(-c3csc(NC(=O)c4cccc(OC)n4)n3)ccc21 was run?
Its AC50 is 528 nM.

With COc1ccc(-c2cc(CC(=O)N(C3CCCCC3)C(C)C(=O)NC3CCCC3)no2)cc1OC (centres undefined) as the molecule, how does the AC50 read?
Its AC50 is 15.4 nM.

For CCC(=O)N1CCc2cc(-c3csc(NC(=O)c4ccco4)n3)ccc21, which AC50 is on record?
Its AC50 is 53.7 nM.

For CC(C(=O)NC1CCCC1)N(C(=O)Cn1nnc(-c2cccc(F)c2)n1)C1CCCCC1 (centres undefined), which AC50 is on record?
Its AC50 is 379 nM.

Which AC50 does the source give for CCC(=O)N1CCc2cc(-c3coc(NC(=O)c4ccco4)n3)ccc21 here?
Its AC50 is 18900 nM.

CCC(=O)N1CCc2cc(-c3csc(NC(=O)c4cc(OC)cc(OC)c4)n3)ccc21 was tested. Which AC50 did it give?
The AC50 was 4.33 nM.

With CC(C(=O)NC1CCCC1)N(C(=O)Cn1nnc(-c2ccc(F)cc2)n1)C1CCCCC1 (centres undefined) as the molecule, how does the AC50 read?
The AC50 was 125 nM.

With CCC(=O)N1CCc2cc(-c3csc(NC(=O)c4ccc(F)c(OC)c4)n3)ccc21 as the molecule, how does the AC50 read?
The AC50 was 38 nM.

Which AC50 does the source give for CCC(=O)N1CCc2cc(-c3csc(NC(=O)c4cccc(OC)c4)n3)ccc21 here?
Its AC50 is 39.9 nM.

Which AC50 does the source give for CC(C(=O)NC1CCCC1)N(C(=O)Cn1nnc(-c2ccc3c(c2)OCO3)n1)C1CCCCC1 (centres undefined) here?
Its AC50 is 24.3 nM.

CS(=O)(=O)N1CCc2cc(-c3csc(NC(=O)c4ccco4)n3)ccc21 was tested. Which AC50 did it give?
Its AC50 is 386 nM.

For CC(C(=O)NC1CCCC1)N(C(=O)Cn1nnc(-c2ccccc2Cl)n1)C1CCCCC1 (centres undefined), which AC50 is on record?
The AC50 was 3810 nM.

COC(=O)N1CCc2cc(-c3csc(NC(=O)c4ccco4)n3)ccc21 was tested. Which AC50 did it give?
The AC50 was 6840 nM.

Which AC50 does the source give for CCC(=O)N1CCc2cc(-c3cnc(NC(C)=O)[nH]3)ccc21 here?
Its AC50 is 1700 nM.

CC(C(=O)NC1CCCC1)N(C(=O)Cn1nnc(-c2ccccc2F)n1)C1CCCCC1 (centres undefined) was tested. Which AC50 did it give?
The AC50 was 617 nM.

How did the AC50 turn out when CCC(=O)N1CCc2cc(-c3cnc(NC(=O)c4ccco4)[nH]3)ccc21 was run?
The AC50 was 10100 nM.

With O=C(CN(C(=O)Cn1nnc(-c2ccc3c(c2)OCO3)n1)C1CCCCC1)NC1CCCC1 as the molecule, how does the AC50 read?
Its AC50 is 12.6 nM.

With CCC(=O)N1CCc2cc(-c3coc(N)n3)ccc21 as the molecule, how does the AC50 read?
Its AC50 is 20000 nM.

For CC(C(=O)NC1CCCC1)N(C(=O)Cn1nnc(-c2ccc(Cl)cc2)n1)C1CCCCC1 (centres undefined), which AC50 is on record?
Its AC50 is 275 nM.

COc1ccc(-c2nnn(CC(=O)N(CC(=O)NC3CCCC3)C3CCCCC3)n2)cc1OC was tested. Which AC50 did it give?
Its AC50 is 8.98 nM.

CCC(=O)N1CCc2cc(-c3csc(NC(=O)c4cccc(OC(F)(F)F)c4)n3)ccc21 was tested. Which AC50 did it give?
The AC50 was 40.8 nM.

With CC(C)C(=O)N1CCc2cc(-c3csc(NC(=O)c4ccco4)n3)ccc21 as the molecule, how does the AC50 read?
The AC50 was 238 nM.

How did the AC50 turn out when COc1cccc(-c2nnn(CC(=O)N(C3CCCCC3)C(C)C(=O)NC3CCCC3)n2)c1 (centres undefined) was run?
Its AC50 is 180 nM.

With Cc1ccc(-c2nnn(CC(=O)N(C3CCCCC3)C(C)C(=O)NC3CCCC3)n2)cc1 (centres undefined) as the molecule, how does the AC50 read?
The AC50 was 493 nM.
